Measurements as given in ChEMBL document CHEMBL4665717, “New V1a receptor antagonist. Part 2. Identification and optimization of triazolobenzazepines” (Bioorg Med Chem Lett, 2020).
pIC50, pKi: −log10 of the molar value.

Key:
[1] = in vitro; details: human
[2] = in vitro; details: Wistar, rat
[3] = molecular target: T1, Vasopressin V1a receptor (Homo sapiens, UniProt P37288); test: Inhibition of human V1a receptor expressed in human 1321N1 cells assessed as decrease in Arg8-vasopressin-stimulated calcium flux by fluorometric calcium assay; assay type: functional, cell-based
Outline: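 1321N1 cells expressing human V1a receptor stimulated with (Arg8)-vasopressin. Intracellular Ca2+ change measured. IC50 values averaged from at least three independent measurements.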
Target sequence in this assay (P37288 whole entry): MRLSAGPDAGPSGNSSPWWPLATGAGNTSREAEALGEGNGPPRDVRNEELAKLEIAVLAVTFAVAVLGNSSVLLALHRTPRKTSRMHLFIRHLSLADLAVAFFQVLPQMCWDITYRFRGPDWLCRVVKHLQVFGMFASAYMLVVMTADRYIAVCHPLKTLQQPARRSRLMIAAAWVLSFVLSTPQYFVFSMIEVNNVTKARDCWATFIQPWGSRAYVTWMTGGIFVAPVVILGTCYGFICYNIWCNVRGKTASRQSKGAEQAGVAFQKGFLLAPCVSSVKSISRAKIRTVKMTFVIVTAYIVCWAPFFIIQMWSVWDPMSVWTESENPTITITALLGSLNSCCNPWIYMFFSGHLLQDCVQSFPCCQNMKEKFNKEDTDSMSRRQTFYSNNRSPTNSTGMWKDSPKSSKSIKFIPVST

[4] = molecular target: T1, Vasopressin V1a receptor; test: Displacement of [3H]AVP from human V1a receptor expressed in […] cells assessed as dissociation constant by radioligand binding assay; assay type: cell-based, 1321N1
Outline: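 Membranes from 1321N1 cells expressing human V1a or V2 receptor incubated with [3H]AVP and increasing test compound concentrations. Nonspecific binding defined with 2 µM arginine-vasopressin for both receptors. IC50 taken from sigmoidal fit of displacement curves, then converted to Ki by Cheng-Prusoff.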
Target sequence in this assay (P37288 whole entry): as above

[5] = in vitro; details: NMRI, mouse
[6] = tested on: P-glycoprotein; test: Efflux ratio of Apparent permeability across apical to basolateral side in human Caco-2 cells expressing P-glycoprotein at 10 uM by HPLC-UV analysis
[7] = Apparent permeability across apical to basolateral side in vinblastine-treated human Caco-2 cells at 10 uM by HPLC-UV analysis
[8] = species: Mus musculus; test: animal or person; details: ip, 1 h, read-out: INH
[9] = molecular target: T2, Vasopressin V2 receptor (Homo sapiens, UniProt P30518); test: Displacement of [3H]AVP from human […] receptor expressed in […] cells at 1 uM by radioligand binding assay relative to control; assay type: cell-based; details: 1321N1
Outline: (§1)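 Membranes from 1321N1 cells expressing human V1a or V2 receptor incubated with [3H]AVP and single test concentration. Nonspecific binding defined with 2 µM arginine-vasopressin.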

[10] = molecular target: T1, Vasopressin V1a receptor; test: Inhibition of human V1a receptor expressed in human 1321N1 cells assessed as decrease in Arg8-vasopressin-stimulated calcium flux at 10 uM by fluorometric calcium assay relative to control; assay type: functional, cell-based
Target sequence in this assay (P37288 whole entry, looked up): as the sequence (P37288 whole entry) above

[11] = molecular target: T1, Vasopressin V1a receptor; test: Displacement of [3H]AVP from human V1a receptor expressed in […] cells at 10 uM by radioligand binding assay relative to control; assay type: cell-based
Outline: as §1
Target sequence in this assay (P37288 whole entry, looked up): as the sequence (P37288 whole entry) above

[12] = tested on: P-glycoprotein; test: Efflux ratio of Apparent permeability across apical to basolateral side in vinblastine-treated human Caco-2 cells expressing P-glycoprotein at 1 uM by HPLC-UV analysis; assay type: ADME
Outline: (§2)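 Bidirectional transport across VB-Caco-2 monolayers with test compound at 1 or 10 µM. Apparent permeability A→B reported, with PDR from the two directions.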

[13] = Apparent permeability across apical to basolateral side in vinblastine-treated human Caco-2 cells at 1 uM by HPLC-UV analysis; assay type: ADME
Outline: as §2

[14] = tested on: Mus musculus; test: Anti-depression activity in mouse assessed as inhibition of oxytocin-induced scratching at 30 mg/kg, po administered before oxytocin stimulation and measured after 1 hr
[15] = molecular target: T2, Vasopressin V2 receptor; test: Displacement of [3H]AVP from human V2a receptor expressed in 1132N1 cells assessed as dissociation constant by radioligand binding assay

T2 sequence (P30518 whole entry): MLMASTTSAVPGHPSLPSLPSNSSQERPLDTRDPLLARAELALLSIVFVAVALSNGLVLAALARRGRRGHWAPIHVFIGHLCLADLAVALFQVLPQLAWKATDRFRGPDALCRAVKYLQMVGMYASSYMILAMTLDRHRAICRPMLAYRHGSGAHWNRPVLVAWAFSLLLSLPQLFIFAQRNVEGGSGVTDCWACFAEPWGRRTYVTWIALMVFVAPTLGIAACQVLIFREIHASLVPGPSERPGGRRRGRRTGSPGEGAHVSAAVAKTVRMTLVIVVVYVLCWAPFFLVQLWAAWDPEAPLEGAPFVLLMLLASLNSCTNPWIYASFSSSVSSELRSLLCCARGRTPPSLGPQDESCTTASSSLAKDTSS

| Compound | microsomal CLint at 1 µM ([1]; liver microsomes) [µL/min/mg] | microsomal CLint at 1 µM ([2]; liver microsomes) [µL/min/mg] | pIC50 [3] | pKi [4] | microsomal CLint at 1 µM ([5]; liver microsomes) [µL/min/mg] | inhibition [10] [%] | further results |
| --- | --- | --- | --- | --- | --- | --- | --- |
| CCc1ccc2c(c1)CCCc1nnc(C3CCN(c4ccccn4)CC3)n1-2 | 31 | 163 | 6.60 | 7.82 | 170 |  |  |
| Cc1cc([C@H]2CC[C@H](c3nnc4n3-c3ccc(Cl)cc3[C@H]3C[C@@H]43)CC2)no1 |  |  | 6.20 | 7.26 |  |  |  |
| Brc1ccc2c(c1)CCCc1nnc([C@H]3CC[C@H](Oc4ccccn4)CC3)n1-2 | 9 | 110 | 8.89 | 9.22 | 90 |  | efflux ratio at 10 µM [6]: 0.9; Papp A→B at 10 µM [7]: 29 ×10⁻⁶ cm/s |
| Cc1cc([C@H]2CC[C@H](c3nnc4n3-c3ccc(Cl)cc3CC4)CC2)no1 | 0.3 | 13 | 7.00 | 7.89 | 13 |  | inhibition in vivo at 10 mg/kg [8]: 45%; inhibition [9]: 9% |
| Cc1cc([C@H]2CC[C@H](c3nnc4n3-c3ccc(Br)cc3CCC4)CC2)no1 | 3 | 76 | 8.77 | 9.22 | 36 |  |  |
| Clc1ccc2c(c1)C1CC1c1nnc([C@H]3CC[C@@H](Oc4ccccn4)CC3)n1-2 (some centres not stated) |  |  |  | 6.74 |  | < 50 |  |
| Brc1ccc2c(c1)CCCc1nnc(C3CCN(c4ccccn4)CC3)n1-2 | 8 | 111 | 7.89 | 9.15 | 50 |  | efflux ratio at 10 µM [6]: 0.8; Papp A→B at 10 µM [7]: 46 ×10⁻⁶ cm/s |
| Clc1ccc2nc3[nH]nc(C4CCN(c5ccccn5)CC4)n3c2c1 |  |  |  |  |  | 8 | inhibition ([11]; 1321N1): 27% |
| O=C(C1CCN(c2ccccn2)CC1)N1CCNc2cc(Cl)ccc21 | 80 | 404 | 6.59 | 8.85 | 132 |  | efflux ratio at 10 µM [6]: 0.7; Papp A→B at 10 µM [7]: 48 ×10⁻⁶ cm/s |
| O=S(=O)(c1ccccn1)N1CCC(c2nnc3n2-c2ccc(Cl)cc2CC3)CC1 |  |  |  |  |  | < 50 | inhibition ([11]; 1321N1): 19% |
| NC1Cc2cc(Cl)ccc2-n2c1nnc2C1CCN(c2ccccn2)CC1 (configuration not stated) |  |  |  |  |  | < 50 | inhibition ([11]; 1321N1): 34% |
| Clc1ccc2c(c1)CCc1nnc([C@H]3CC[C@H](Oc4ccccn4)CC3)n1-2 | 3 | 12 | 7.15 | 8.05 | 15 |  | inhibition in vivo at 10 mg/kg [8]: 66%; inhibition [9]: 13% |
| O=S(=O)(c1ccc(F)cc1)N1CCC(c2nnc3n2-c2ccc(Cl)cc2CC3)CC1 |  |  |  |  |  | < 50 | inhibition ([11]; 1321N1): 36% |
| COC(=O)C12CC1c1cc(Cl)ccc1-n1c2nnc1[C@H]1CC[C@H](Oc2ccccn2)CC1 (some centres not stated) |  |  |  | 6.40 |  | < 50 |  |
| Cc1cc([C@H]2CC[C@H](c3nnc4n3-c3ccc(Cl)cc3CCC4)CC2)no1 | 1 | 83 | 8.66 | 9.15 | 38 |  |  |
| Cc1ccc(S(=O)(=O)N2CCC(c3nnc4n3-c3ccc(Cl)cc3CC4)CC2)cc1 |  |  |  |  |  | < 50 | inhibition ([11]; 1321N1, filed as antagonist): 42% |
| CC(C)(C)OC(=O)N1CCC(c2nnc3n2-c2ccc(Cl)cc2CC3)CC1 |  |  |  |  |  | < 50 | inhibition ([11]; 1321N1): 37% |
| c1ccc(O[C@H]2CC[C@H](c3nnc4n3-c3ccccc3CCC4)CC2)nc1 | 8 | 231 | 7.70 | 8.64 | 188 |  |  |
| Cc1ccccc1N1CCN(C(=O)N2C[C@@H](C(=O)N3CCCC3)Cc3cc(Cl)ccc32)CC1 | 72 | 170 | 8.62 | 9.22 | 235 |  | efflux ratio at 1 µM [12]: 1.3; Papp A→B at 1 µM [13]: 10 ×10⁻⁶ cm/s |
| CC1(C)Nc2cc(Cl)ccc2-n2c(C3CCN(c4ccccn4)CC3)nnc21 |  |  |  | 6.10 |  | 28 |  |

| Compound | microsomal CLint at 1 µM ([1]; liver microsomes) [µL/min/mg] | microsomal CLint at 1 µM ([2]; liver microsomes) [µL/min/mg] | pIC50 [3] | pKi [4] | microsomal CLint at 1 µM ([5]; liver microsomes) [µL/min/mg] | inhibition [10] [%] | further results |
| --- | --- | --- | --- | --- | --- | --- | --- |
| Clc1ccc2c(c1)nc1[nH]nc(C3CCN(c4ccccn4)CC3)n12 |  |  |  | 5.28 |  | 11 |  |
| CN1Cc2cc(Cl)ccc2-n2c(nnc2[C@H]2CC[C@H](Oc3ccccn3)CC2)C1 [BALOVAPTAN] |  |  | 8.52 |  |  |  | microsomal CLint at 1 µM ([1]; microsomes): 0.5 µL/min/mg; microsomal CLint at 1 µM ([2]; microsomes): 22 µL/min/mg; inhibition in vivo at 30 mg/kg [14]: 80%; efflux ratio at 1 µM [12]: 1.1; Papp A→B at 1 µM [13]: 43 ×10⁻⁶ cm/s; microsomal CLint at 1 µM ([5]; microsomes): 17 µL/min/mg |
| COc1nc2cc(Cl)ccc2n2c(C3CCN(c4ccccn4)CC3)nnc12 | 8 | 39 |  | 6.15 | 115 | 40 | efflux ratio at 1 µM [12]: 0.8; Papp A→B at 1 µM [13]: 28 ×10⁻⁶ cm/s |
| CC(C)(C)OC(=O)NC1Cc2cc(Cl)ccc2-n2c(C3CCN(c4ccccn4)CC3)nnc21 (configuration not stated) |  |  |  |  |  | < 50 | inhibition ([11]; 1321N1): 25% |
| Cc1cc([C@H]2CC[C@H](c3nnc4n3-c3ccc(Cl)cc3C3CC43)CC2)no1 (mixture of isomers) | 0.3 | 1 | 6.30 | 7.00 | 3 |  |  |
| C#Cc1ccc2c(c1)CCCc1nnc(C3CCN(c4ccccn4)CC3)n1-2 | 27 | 121 | 8.57 | 9.35 | 115 |  |  |
| O=c1[nH]c2cc(Cl)ccc2n2c(C3CCN(c4ccccn4)CC3)nnc12 |  |  |  |  |  | 0 | inhibition ([11]; 1321N1): 3% |
| COC(=O)CC1Cc2cc(Cl)ccc2-n2c1nnc2[C@H]1CC[C@H](Oc2ccccn2)CC1 (some centres not stated) | 81 | 72 | 6.66 | 7.55 | 373 |  |  |
| Cc1nnc2n1-c1ccc(Cl)cc1CC2 |  |  |  |  |  | < 50 | inhibition ([11]; 1321N1): 9% |
| Clc1ccc2c(c1)CCCc1nnc(C3CCN(c4ccccn4)CC3)n1-2 | 19 | 196 | 8.49 | 8.85 | 116 |  | efflux ratio at 1 µM [12]: 1.1; Papp A→B at 1 µM [13]: 37 ×10⁻⁶ cm/s |
| Clc1ccc2c(c1)CCc1nnc(C3CCCCC3)n1-2 |  |  |  |  |  | < 50 | inhibition ([11]; 1321N1): 35% |
| Clc1ccc2c(c1)CCc1nnc(C3CCNCC3)n1-2 |  |  |  |  |  | < 50 | inhibition ([11]; 1321N1): 14% |
| Clc1ccc2c(c1)CCc1nnc(C3CCN(c4ccccn4)CC3)n1-2 | 0.3 | 32 | 5.85 | 7.15 | 36 |  | efflux ratio at 10 µM [6]: 0.8; Papp A→B at 10 µM [7]: 51 ×10⁻⁶ cm/s |
| Cc1cc([C@H]2CC[C@H](c3nnc4n3-c3ccc(Cl)cc3[C@@H]3C[C@H]43)CC2)no1 |  |  |  | 6.24 |  | < 50 |  |
| c1ccc(N2CCC(c3nnc4n3-c3ccccc3CCC4)CC2)nc1 | 12 | 130 | 6.93 | 7.82 | 163 |  |  |
| Clc1ccc2c(c1)CCCc1nnc([C@H]3CC[C@H](Oc4ccccn4)CC3)n1-2 | 7 | 124 | 9.00 | 9.10 | 94 |  | pKi [15]: 6.25; inhibition in vivo at 30 mg/kg [14]: 94% |
| CC(=O)N1c2cc(Cl)ccc2-n2c(C3CCN(c4ccccn4)CC3)nnc2C1(C)C |  |  |  | 5.62 |  | 43 |  |
| Cc1cc([C@H]2CC[C@H](c3nnc4n3-c3ccccc3CCC4)CC2)no1 | 0.4 | 125 | 7.60 | 8.80 | 114 |  |  |
| Clc1ccc2c(c1)C1CC1c1nnc(C3CCN(c4ccccn4)CC3)n1-2 (configuration not stated) |  |  |  | 6.59 |  | < 50 |  |
| O=S(=O)(c1ccc2c(c1)CCO2)N1CCC(c2nnc3n2-c2ccc(Cl)cc2CC3)CC1 |  |  |  |  |  | < 50 | inhibition ([11]; 1321N1, filed as antagonist): 43% |
